Autophagy mod = autophagy modulators in MEF cells, primary screen, imaging, high-content, MEF GFP-LC3; MEF GFP-LC3 puncta imaging; test concentration mostly 10 µM; calls only at 10 µM (by protocol); 190,000 tested, 0.98% active;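 active = percentage of spot-positive cells more than 3 SD above its plate mean, without a fluorescence outlier flag or 80% toxicity; inconclusive = no clear call, values can overlap the other calls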
Mdm2 ligase inh = MDM2-luciferase reporter signal enhancers, primary screen, MDM2 E3 ligase inhibitor project, cell-based, luminescence, 1536-well; cell-based MDM2 ubiquitination luciferase reporter, 2 h; 0 = plate control, 100 = twice control, blank-subtracted; E3 ubiquitin-protein ligase Mdm2 (Homo sapiens), Q00987; signal enhancement, % at 5 µM; 210,000 tested, 0.11% active; AID 1230, 2008;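 active = signal enhancement of 30% or more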;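 also: luminescence tracks abundance of the self-degrading MDM2-luciferase fusion protein; higher signal means inhibition of MDM2 E3 ligase activity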
Target sequence (Q00987 whole entry, looked up, the tested form may be a part): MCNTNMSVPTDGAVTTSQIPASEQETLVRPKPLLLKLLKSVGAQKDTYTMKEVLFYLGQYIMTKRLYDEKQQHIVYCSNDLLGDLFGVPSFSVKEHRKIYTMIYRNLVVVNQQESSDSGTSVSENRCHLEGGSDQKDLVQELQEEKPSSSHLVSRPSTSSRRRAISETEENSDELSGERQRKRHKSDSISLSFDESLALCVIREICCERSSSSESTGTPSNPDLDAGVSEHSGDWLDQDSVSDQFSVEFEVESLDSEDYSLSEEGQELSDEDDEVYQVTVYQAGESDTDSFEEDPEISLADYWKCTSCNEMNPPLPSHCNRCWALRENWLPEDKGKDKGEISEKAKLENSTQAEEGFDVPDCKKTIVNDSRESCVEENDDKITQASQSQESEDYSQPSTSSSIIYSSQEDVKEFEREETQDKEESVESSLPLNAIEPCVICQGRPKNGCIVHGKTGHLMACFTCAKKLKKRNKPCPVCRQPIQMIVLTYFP
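Test system: stable mammalian line carrying autodegrading MDM2–luciferase fusion reporter; quantity: 2000 cells in each well; times: 4 h cell settling then 2 h compound exposure, 37 °C; detection: luminescence with SteadyLite reagent, 15 min at room temperature; evaluation: percent signal gain over controls, blank-subtracted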
TNF necrop inh = inhibitors of TNF-alpha triggered necroptosis, primary screen, cell-based, Jurkat FADD-/-, single concentration; Jurkat FADD-/- TNF necroptosis rescue, ATP luminescence, 24 h; 0 = TNF only, 100 = no-TNF cells; activation (protection from cell death), % at 10 µM; 220,000 tested, 0.068% active;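 active = activation, meaning protection from cell death, of at least 50% relative to plate controls; inactive = activation below 50%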;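 also: necroptosis triggered by 40 ng/mL TNF-alpha added together with compound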
L929 necroptosis = inhibitors of zVAD-triggered necroptosis, primary screen, L929 cells; L929 zVAD necroptosis rescue, ATP luminescence, 24 h; with zVAD 60 µM; viability rescue, % at 10 µM; 220,000 tested, 0.38% active;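 active = activation, scaled between plate controls, above about 75%, limit read from the data; inactive = activation under that limit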
Dynein cargo inh = inhibitors of GR-EGFP nuclear translocation, primary screen, dynein cargo transport inhibitor project, imaging, high-content, 3617.4 mouse cells; z-score, hits read low; test concentration mostly 20 µM; stimulated with dexamethasone, 1 µM; stronger effect = lower value; 220,000 tested, 0.47% active;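 active = plate z-score of nuclear minus cytoplasmic receptor signal below a set negative limit, without overly bright fluorescence or cell loss, cut at about -3.5 in these data, passing the limit was not always enough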;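 also: z-score of nuclear minus cytoplasmic ring GR-EGFP intensity difference per well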
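Buffer or medium: tet-free, stripped-serum medium; reagent: dexamethasone at 1.0 µM final, 30 min; incubation: 48 h induction, 1 h compound, 30 min dex at 37 °C; measured by: formaldehyde fixation, Hoechst nuclear stain, 10x automated fluorescence imaging; read-out: nuclear-to-cytoplasmic GR-EGFP distribution per well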
Dynein confirm = dynein cargo transport inhibitors, GR-EGFP translocation, confirmation, imaging, high-content imaging, GR-EGFP cells; shares compounds with Dynein cargo inh; 3617.4 GR-EGFP nuclear translocation imaging, dexamethasone-induced; calls only at 20 µM; 1,000 tested, 69% active;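 active = inhibition of receptor movement into the nucleus at or above a set limit in both runs, with normal cell brightness and cell count; inconclusive = limit reached in only one run, brightness and count normal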;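 also: dexamethasone at 1 µM final in well for 30 min; nuclear minus cytoplasmic GR-EGFP mean intensity difference in channel 2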
A number is an active result; 0 = inactive; ? = inconclusive; - = no result shown; + = active, no number. An excerpt weighted towards active compounds, which were near 1.8% of everything screened.

SMILES	Autophagy mod	Mdm2 ligase inh	TNF necrop inh	L929 necroptosis	Dynein cargo inh	Dynein confirm
O=C(N/N=C/c1ccc(Cl)cc1Cl)c1n[nH]c2c1CCCC2	0	0	0	0	0	-
O=C(NC1CCCC1)C(c1ccc(F)cc1)N(Cc1ccc(Cl)cc1)C(=O)CCl (stereo unspecified)	+	0	0	0	-3.73	+
Cc1cc(C)n2nc(SCC(=O)c3c(N)n(CC(C)C)c(=O)n(C)c3=O)nc2n1	0	0	0	0	0	-
CN(C)S(=O)(=O)c1cccc(-n2sc3ccccc3c2=O)c1	0	0	0	0	-3.6	0
O=C1CCCC(O)=C1C(C#Cc1ccccc1)C1=C(O)CCCC1=O	0	0	0	0	-5.55	+
CCOc1ccc(CN(C)C(=O)CCl)cc1	0	0	0	0	-5.58	+
Cc1ccc(S(=O)(=O)Nc2ccc3c(c2)nc2n3CCN(Cc3ccccc3)C2)cc1	0	0	0	0	-3.5	0
Cc1nc([N+](=O)[O-])c(Br)n1CC(=O)c1ccc(F)cc1	0	0	0	0	-6.08	+
COc1cc(C(=O)NC2=C(C#N)CCC2)cc(OC)c1OC	0	0	0	0	0	-
CC(C)CN1C(=O)/C(=C/c2c(N3CCc4ccccc4C3)nc3ccccn3c2=O)SC1=S	-	0	0	0	0	0
CCc1cc(OCCCCNCc2ccccc2)ccc1Cl	0	0	0	0	-6.9	0
COC(CN(C(=O)CCl)C(C(=O)NC1CCCCC1)c1ccc(Cl)cc1)OC (stereo unspecified)	0	0	0	0	-4.13	+
Nc1nc2ccc(S(=O)(=O)N3CCCCC3)cc2s1	0	0	0	0	-4.1	0
CCc1ccc(NC(=O)CN2C(=O)C(=O)N(Cc3ccccc3)C2=O)cc1	0	0	0	0	0	-
COc1cccc(C(=O)NN/C(C)=C/C(=O)C(F)(F)C(F)(F)C(F)(F)F)c1	0	0	0	0	0	-
Cc1cccc(C2=NC(C(F)(F)F)(C(F)(F)F)c3c(n(-c4ccc(F)cc4)c(=O)[nH]c3=O)N2)c1	0	0	0	0	-3.7	0
Cc1cc(C(=O)NCCc2ccc(S(N)(=O)=O)cc2)no1	0	0	0	0	0	-
Cn1ccc(NC(=O)Nc2ccc(Cl)cc2Cl)n1	0	0	0	-	0	-
CC(CS(=O)(=O)c1ccc2ccccc2c1)N1CCN(C2CCCCC2)CC1 (stereo unspecified)	0	-	0	0	0	-
COC(=O)Cn1c(C)nc([N+](=O)[O-])c1Br	0	0	0	0	0	-
COC(=O)CNC(c1ccccc1)c1cc(Br)ccc1NS(=O)(=O)c1ccc(C)cc1 (stereo unspecified)	0	0	0	0	0	-
O=C(COc1ccc([N+](=O)[O-])cc1)Nc1nnc(-c2cccnc2)s1	-	0	0	0	0	-
CC(C)c1cccc(C(C)C)c1NC(=O)COC(=O)[C@H](C)NC(N)=O	0	0	0	0	0	-
Cc1ccc(S(=O)(=O)N2CCOCC2)cc1C(=O)Nc1nc(-c2cccnc2)cs1	0	0	0	0	0	-
C=CS(=O)(=O)c1sc(Cl)c(N2CCOCC2)c1[N+](=O)[O-]	0	0	0	0	-4.33	+
COC(CN(C(=O)CCl)C(C(=O)NC1CCCC(C)C1C)c1ccc(C)cc1)OC (stereo unspecified)	0	0	0	0	-4.26	+
